From ChEMBL document CHEMBL1153857, “1,4-Diazepanes derived from (S)-serine--homopiperazines with improved sigma(1) (sigma) receptor affinity and selectivity” (Eur J Med Chem, 2009)

Tests used:
[1] = target: Sigma non-opioid intracellular receptor 1 (Cavia porcellus, UniProt Q60492); test: Displacement of [3H](+)-pentazocine from sigma 1 receptor in guinea pig brain membrane by liquid scintillation analyzer; assay type: cell membranes
Method in brief: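 Guinea pig brain membranes (about […] protein) incubated with 3 nM [3H]-pentazocine and at least 6 test concentrations in 50 mM Tris-HCl pH 7.4, 120 min at 37 °C. Filtration through PEI-presoaked GF/B filters, four cold-buffer washes, scintillation counting. Non-specific binding with excess haloperidol. Triplicates; IC50 by non-linear regression, Ki reported.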

[2] = Displacement of [3H]ditolylguanidine from sigma 2 receptor in rat liver membrane by liquid scintillation analyzer; assay type: cell membranes
Method in brief: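 Rat liver membranes (about […] protein) incubated with 3 nM [3H]-ditolylguanidine plus 100 nM (+)-pentazocine to mask sigma1 sites, with at least 6 test concentrations, in 50 mM Tris-HCl pH 8.0, 120 min at 25 °C. Stopped with ice-cold 10 mM Tris pH 8.0, filtered on PEI-soaked GF/B, washed three times, scintillation counted. […] Triplicates; Ki reported.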

[3] = Selectivity for sigma 1 receptor in guinea pig brain membrane over sigma 2 receptor in rat liver membrane; assay type: cell membranes
Mu-type opioid receptor = Mu-type opioid receptor (Homo sapiens, UniProt P35372); test: Displacement of radioligand from mu opioid receptor
Method in brief: (§1)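 Competition binding, first screened at two test concentrations. Exact Ki determined only when binding inhibition at the higher concentration was considerable.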

[4] = target: Kappa-type opioid receptor (Homo sapiens, UniProt P41145); test: Displacement of [3H]U-69593 from kappa opioid receptor; method in brief: as §1
[5] = Displacement of radioligand from phencyclidine binding site of NMDA receptor; method in brief: as §1

Sigma non-opioid intracellular receptor 1, sequence (Q60492 whole entry): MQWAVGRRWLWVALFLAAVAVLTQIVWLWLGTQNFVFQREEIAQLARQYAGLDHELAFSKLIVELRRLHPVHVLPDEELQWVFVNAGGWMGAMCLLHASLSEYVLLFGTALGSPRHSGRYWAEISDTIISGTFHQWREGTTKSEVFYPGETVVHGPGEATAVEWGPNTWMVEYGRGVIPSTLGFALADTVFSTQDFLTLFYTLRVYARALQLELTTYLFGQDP
Kappa-type opioid receptor, sequence (P41145 whole entry): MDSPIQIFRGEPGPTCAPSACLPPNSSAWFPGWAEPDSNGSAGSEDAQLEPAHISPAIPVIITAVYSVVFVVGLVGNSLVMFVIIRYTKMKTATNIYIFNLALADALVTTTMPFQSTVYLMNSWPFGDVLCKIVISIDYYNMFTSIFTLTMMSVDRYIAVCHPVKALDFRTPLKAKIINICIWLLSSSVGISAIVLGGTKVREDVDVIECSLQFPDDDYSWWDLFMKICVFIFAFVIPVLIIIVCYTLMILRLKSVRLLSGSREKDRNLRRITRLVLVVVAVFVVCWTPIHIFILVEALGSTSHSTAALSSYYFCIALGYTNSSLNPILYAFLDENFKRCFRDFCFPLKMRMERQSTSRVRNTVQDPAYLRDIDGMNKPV
Mu-type opioid receptor, sequence (P35372 whole entry): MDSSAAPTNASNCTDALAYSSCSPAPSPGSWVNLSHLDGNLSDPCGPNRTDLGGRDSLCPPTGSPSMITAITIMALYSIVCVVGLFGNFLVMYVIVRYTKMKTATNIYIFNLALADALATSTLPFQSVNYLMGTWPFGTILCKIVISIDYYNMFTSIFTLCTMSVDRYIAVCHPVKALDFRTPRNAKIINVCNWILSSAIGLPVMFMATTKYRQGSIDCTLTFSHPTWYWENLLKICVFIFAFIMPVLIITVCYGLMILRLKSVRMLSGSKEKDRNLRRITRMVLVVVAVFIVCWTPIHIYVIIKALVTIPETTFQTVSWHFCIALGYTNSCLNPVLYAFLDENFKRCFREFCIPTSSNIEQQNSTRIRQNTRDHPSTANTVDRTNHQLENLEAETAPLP

SMILES	Ki [1]	Ki [2]	Ratio Ki [3]	IC50 (Mu-type opioid receptor)	IC50 [4]	IC50 [5]
COC(CN1CCCN(Cc2ccccc2)[C@@H](CO)C1)OC	0.32 µM	9.01 µM	28	> 10 µM	> 10 µM	> 10 µM
OC[C@H]1CN(Cc2ccccc2)CCCN1Cc1ccccc1	0.0074 µM	0.374 µM	53	> 10 µM	> 10 µM	> 10 µM
OC[C@H]1CN(Cc2ccccc2)CCN1Cc1ccccc1	0.038 µM	0.177 µM	5			
COC(CN1CCN(Cc2ccccc2)[C@@H](CO)C1)OC	> 10 µM	> 10 µM				
